According to paper PMC10878326 (Cell chemical biology, 2023):

How the values were obtained:
[1] = test system: lipid droplets in uninfected HC-04 cells; test: HCS LipidTOX lipid droplet staining in uninfected HC-04 cells; assay type: cell-based, human
[2] = test system: P. berghei infected HepG2 cells; test: Cell Painting morphological profile compared with landmark compound set; assay type: cell-based, human
[3] = test system: NR1D2; test: Western blot of NR1D2 protein in uninfected HC-04 cells; assay type: cell-based, human; conditions: uninfected HC-04, 1x to 10x IC50, 48 hours
Method in brief: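 Uninfected HC-04 cells were exposed 48 h to varying concentrations of test compound or NR1D2 inhibitor, then lysed. Protein was measured by DC assay, resolved by SDS-PAGE and transferred to nitrocellulose. Blots were blocked 1 h in 5% blocker and probed with anti-NR1D2 at 1:1000. Levels were expressed relative to beta actin.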

[4] = test system: P. berghei schizonts in HC-04 cells; test: Confocal imaging of P. berghei infected HC-04 cells treated with compound; assay type: cell-based, Plasmodium berghei; conditions: HC-04, 1x and 2x IC50, 48 hpi
Method in brief: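 HC-04 cells were seeded at 16,000 cells/well on poly-L-lysine-coated chamber slides and pretreated 24 h with test compound, NR1D2 inhibitor or DMSO. They were then infected with P. berghei Luc sporozoites (MOI 1:1), with treatment kept to 48 hpi. Cells were fixed in 4% PFA, permeabilised with 0.1% Triton X-100 and blocked in 1% BSA. Staining: anti-UIS4 1:1000 overnight at 4 °C, anti-NR1D2 1:500, LipidTOX 1:500 and DAPI. Imaging was at 63x oil. Merozoites per schizont were counted. Two biological replicates; one-way ANOVA with Dunnett's test.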

[5] = target: P. berghei liver stages; test: P. berghei luciferase liver stage assay; assay type: cell-based, Plasmodium berghei; conditions: IC50 used to set 1x and 2x treatment of HC-04 cells
[6] = test system: P. falciparum asexual blood stages; conditions: cited from earlier work
[7] = test system: P. berghei in NR1D2 knockdown lines; test: Parasite development IC50 shift in NR1D2 shRNA knockdown cells; assay type: cell-based, Plasmodium berghei; conditions: stable shRNA knockdown, luciferase after 48 hours
[8] = test system: NR1D2 transcript; test: qPCR of NR1D2 transcript in treated HC-04 cells; assay type: cell-based, human; conditions: HC-04, post treatment 48h
Method in brief: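 HC-04 cells were treated 48 h with varying concentrations of test compound or NR1D2 inhibitor. Cells were harvested, RNA was extracted, and NR1D2 transcript was quantified by qPCR with gene-specific primers.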

| SMILES | HCS lipid tox staining intensities [1] | morphological profile similarity / inferred host pathway [2] | NR1D2 protein expression level (western blot) [3] | number of merozoites per schizont relative to DMSO [4] | IC50 [5] | activity against asexual blood stages [6] | difference in IC50 in NR1D2 knockdown lines relative to wild type cells [7] | NR1D2 RNA expression levels [8] | parasite size relative to DMSO controls [4] |
| --- | --- | --- | --- | --- | --- | --- | --- | --- | --- |
| O=C1C(O)=C([C@H]2CC[C@H](c3ccc(Cl)cc3)CC2)C(=O)c2ccccc21 [atovaquone] | did not observe any significant changes |  |  |  |  |  |  |  |  |
| Cc1cccc2sc(C(=O)NCc3cccc(NS(N)(=O)=O)c3)c(Cl)c12 [MMV1452174] | did not observe any significant changes | potential modulator of the host S1P pathway |  |  |  |  |  |  |  |
| CN1CCN(Cc2cc(CNC3(c4ccccc4F)CCCC3)ccc2O)CC1 [ARN5187, reference compound] |  |  | no changes in protein expression levels | lower number of merozoites per schizont |  |  |  |  |  |
| CC1(C)c2nc(-c3ccc(F)cc3)c(Nc3ccc(Cl)cc3)n2CCN1C(=O)CN [GNF179] | did not observe any significant changes |  |  |  |  |  |  |  |  |
| Cc1cc(C(=O)Oc2ccccc2C(N)=O)c(C)n1Cc1ccco1 [MMV1088447] |  | phenocopied treatment with tamoxifen, endoxifen and lichochalcone A | dose dependent reduction | significant reduction | 1050 ± 290 nM | little activity | did not see any differences | no significant changes | smaller |
| N#CC(C(=O)c1cc(S(=O)(=O)N2CCc3ccccc3C2)ccc1Cl)c1ccccn1 (stereo not shown) [MMV1346624] |  | phenocopied treatment with tamoxifen, endoxifen and lichochalcone A | dose dependent reduction | significant reduction | 1040 ± 730 nM | little activity | did not see any differences | no significant changes | smaller |
